Data set [1] deals with T1, Prostaglandin E synthase (Homo sapiens, UniProt O14684).
T1 sequence (O14684 whole entry): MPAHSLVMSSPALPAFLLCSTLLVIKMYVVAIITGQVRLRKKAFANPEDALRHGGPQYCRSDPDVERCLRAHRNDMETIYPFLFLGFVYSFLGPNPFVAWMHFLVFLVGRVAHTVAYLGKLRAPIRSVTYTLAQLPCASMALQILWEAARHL
The data set is described as follows: Inhibition of mPGES1 in human A549 cells assessed as reduction in IL-1beta-induced PGE2 production preincubated for 30 mins followed by incubation with IL-1beta for 16 to 20 hrs measured after 10 mins by HTRF assay. The format is cell-based. On the technique in general: Time-resolved FRET reads energy transfer from a long-lived donor to a nearby acceptor.

The target in data set [2] is T2, Prostaglandin E synthase (Canis lupus familiaris, UniProt A0SYQ0).
T2 sequence (A0SYQ0 whole entry): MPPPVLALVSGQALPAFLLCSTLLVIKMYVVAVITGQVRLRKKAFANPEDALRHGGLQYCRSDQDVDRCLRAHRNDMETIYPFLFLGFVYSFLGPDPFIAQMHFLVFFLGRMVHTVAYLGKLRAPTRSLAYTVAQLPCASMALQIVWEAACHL
The data set is described as follows: Inhibition of mPGES1 in dog whole blood assessed as reduction in LPS-induced PGE2 production measured after 20 to 24 hrs. The procedure, abridged:
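Dog whole blood stimulated with LPS. […] At least two experiments, each in duplicate; run by an external contract lab.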

The target in data set [3] is T3, Nuclear receptor subfamily 1 group I member 2 (Homo sapiens, UniProt O75469).
T3 sequence (O75469 whole entry): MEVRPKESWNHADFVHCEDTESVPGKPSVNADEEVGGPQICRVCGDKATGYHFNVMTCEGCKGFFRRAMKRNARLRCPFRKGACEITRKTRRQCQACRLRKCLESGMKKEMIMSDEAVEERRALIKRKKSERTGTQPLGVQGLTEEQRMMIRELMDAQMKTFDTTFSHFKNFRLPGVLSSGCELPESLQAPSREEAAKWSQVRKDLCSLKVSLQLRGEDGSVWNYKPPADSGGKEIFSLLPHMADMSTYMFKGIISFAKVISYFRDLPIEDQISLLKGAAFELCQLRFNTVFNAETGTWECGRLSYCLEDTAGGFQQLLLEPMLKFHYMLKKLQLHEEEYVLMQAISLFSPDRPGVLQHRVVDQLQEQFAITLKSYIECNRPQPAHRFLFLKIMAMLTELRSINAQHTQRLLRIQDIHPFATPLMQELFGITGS
The data set is described as follows: Activation of human PXR at 10 uM relative to rifampicin. The format is ADME. A digest of the protocol:
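Activation of human PXR with test compound at 10 µM, expressed relative to the rifampicin effect.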

Data set [4] can be described thus: Half life in Sprague-Dawley rat at 10 mg/kg, po. The data set is classed as ADME, organism-based. The note with it: in vivo. The procedure, abridged: (§1)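 Half-life calculated from plasma profiles after oral dosing at 10 mg/kg. Rat: male Sprague-Dawley, 0.5% methylcellulose suspension, n = 3. Dog and cynomolgus monkey: Tween 80 (2.5 μL/mL) + 0.5 (w/v) MC suspension.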

A short description of data set [5]: Apparent volume of distribution in cynomolgus monkey at 1 mg/kg, iv. The format is ADME, organism-based, Macaca fascicularis. As to conditions: in vivo, read-out: Vz. A digest of the protocol:
(§2)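 Intravenous dose of 1 mg/kg; clearance and Vz derived from the i.v. arm. Rat (male Sprague-Dawley) vehicle 20% NMP + 20% ethanol + 60% PEG 200, mean ± SD (n = 3). Dog vehicle 20% NMP + 20% EtOH + 10% PG + 50% PEG 200:water (3:2). Monkey vehicle 10% NMP + 10% ethanol + 10% PEG + 70% PEG200:water (3:2).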

Data set [6] in a line: Apparent volume of distribution in Sprague-Dawley rat at 1 mg/kg, iv. The note with it: in vivo, read-out: Vz. The format is ADME, organism-based. The procedure, abridged: as §2
Data set [7] is described as follows: AUC (0 to 24 hrs) in Sprague-Dawley rat at 10 mg/kg, po. The data set is classed as ADME, organism-based. More on the design: dose 10 mg/kg, time < 24 hr, route oral. As to conditions: in vivo. The procedure, abridged:
(§3)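 Single oral dose of 10 mg/kg. Cmax and AUC0-24 taken from the oral arm. Rat: male Sprague-Dawley, dosed in 0.5% methylcellulose suspension, mean ± SD (n = 3). Guinea pig: 20% NMP + 0.5% MC suspension, mean ± SD (n = 3). Dog and cynomolgus monkey: 2.5 μL/mL Tween 80 + 0.5 (w/v) MC suspension.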

A short description of data set [8]: Tmax in Beagle dog at 10 mg/kg, po. The note with it: in vivo. The data set is classed as ADME, organism-based, Canis lupus familiaris. A digest of the protocol: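 Tmax from oral 10 mg/kg dosing. Rat: male Sprague-Dawley, 0.5% MC suspension, n = 3. Guinea pig: 20% NMP + 0.5% MC suspension, n = 3. Dog and monkey: 2.5 μL/mL Tween 80 + 0.5% MC suspension.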

Data set [9] in a line: Cmax in Beagle dog at 10 mg/kg, po. The format is ADME, organism-based, Canis lupus familiaris. Set-up: dose 10 mg/kg, route oral. As to conditions: in vivo. A digest of the protocol: as §3
Data set [10] has as its target T4, Prostaglandin E synthase (Macaca fascicularis) (UniProt Q6PWL6).
T4 sequence (whole entry): T1 sequence (O14684 whole entry) with V7A, V108L, A112V
Nature of the data set: Inhibition of mPGES1 in rhesus monkey whole blood assessed as reduction in LPS-induced PGE2 production at 10 uM measured after 20 to 24 hrs relative to control. As to conditions: Macaca mulatta. A digest of the protocol:
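Rhesus monkey whole blood stimulated with LPS; PGE2 inhibition measured relative to vehicle control […]. At least two experiments, each in duplicate; run by an external contract lab.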

The nature of data set [11]: Half life in Beagle dog at 10 mg/kg, po. The data set is classed as ADME, organism-based, Canis lupus familiaris. As to conditions: in vivo. A digest of the protocol: as §1
Data set [12] in a line: Half life in cynomolgus monkey at 10 mg/kg, po. The data set is classed as ADME, organism-based, Macaca fascicularis. As to conditions: in vivo. The procedure, abridged: as §1
For data set [13], the target named is T5, Cytosolic phospholipase A2 (Homo sapiens) (UniProt P47712).
T5 sequence (whole entry): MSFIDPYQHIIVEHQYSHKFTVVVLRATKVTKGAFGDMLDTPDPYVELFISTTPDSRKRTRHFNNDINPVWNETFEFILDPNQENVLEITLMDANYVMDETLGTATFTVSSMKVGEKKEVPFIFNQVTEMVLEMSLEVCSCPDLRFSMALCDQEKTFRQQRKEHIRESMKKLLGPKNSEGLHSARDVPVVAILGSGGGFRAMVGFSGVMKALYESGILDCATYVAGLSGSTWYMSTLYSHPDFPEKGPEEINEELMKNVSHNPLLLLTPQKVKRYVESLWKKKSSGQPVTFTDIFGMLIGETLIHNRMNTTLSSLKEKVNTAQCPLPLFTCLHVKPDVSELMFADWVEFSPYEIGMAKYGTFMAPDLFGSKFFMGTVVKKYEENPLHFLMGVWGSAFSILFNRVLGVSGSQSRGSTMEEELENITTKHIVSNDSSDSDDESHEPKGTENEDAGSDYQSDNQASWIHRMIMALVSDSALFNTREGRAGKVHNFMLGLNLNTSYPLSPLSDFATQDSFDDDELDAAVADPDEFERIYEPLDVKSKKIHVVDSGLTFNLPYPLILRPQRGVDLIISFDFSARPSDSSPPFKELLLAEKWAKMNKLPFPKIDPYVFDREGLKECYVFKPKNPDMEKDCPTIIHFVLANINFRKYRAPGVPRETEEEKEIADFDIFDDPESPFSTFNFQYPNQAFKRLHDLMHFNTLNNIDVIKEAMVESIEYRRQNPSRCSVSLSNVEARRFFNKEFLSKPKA
The data set is described as follows: Inhibition of cPLA2 (unknown origin) at 10 uM relative to control. A digest of the protocol: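 Selectivity panel against other prostanoid-pathway enzymes. % inhibition values are means of at least two experiments, each in duplicate.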

SMILES strings stand for the structures. Where a chain is given by its changes, count along the chain named. pIC50: −log10 of the molar value.

As for `CC1(C)Cc2c(c(C(=O)Nc3ccc(F)c(C(F)(F)F)c3)cc3nc(Nc4c(F)cccc4Cl)[nH]c23)O1`, the pIC50 at Prostaglandin E synthase [1] is 7.85; on Prostaglandin E synthase [2] it was 5.21. For the same compound, in [3], the Activity came out at 34%. In addition, the half-life is 4 h in data set [4], 14.4 h in data set [11] and 6.45 h in data set [12]. For the same compound, the Vd in data set [5] is 1.83 L/kg; in data set [6], 3.85 L/kg. The same compound showed an AUC(0-t) at 24 h in [7] of 11000 ng·h/mL. Moreover, the Tmax in data set [8] amounted to 12 h. In [9], this compound had a Cmax of 492 ng/mL. In [10], the inhibition came to 50.4%.

For the compound `CC1(C)Cc2c(c(C(=O)Nc3cc(C(F)(F)F)ccc3F)cc3nc(Nc4c(F)cccc4Cl)[nH]c23)O1`, the pIC50 on Prostaglandin E synthase [1] was 8.02. Moreover, the inhibition in data set [13] was 22.9%.

In the case of `Cc1cccc(Cl)c1Nc1nc2cc(C(=O)Nc3cc(C(F)(F)F)ccc3F)c3c(c2[nH]1)CC(C)(C)O3`, the pIC50 on Prostaglandin E synthase [1] is 7.52; at Prostaglandin E synthase [2], 5.52. The compound further gave an Activity in data set [3] of 57%. For the same compound, the half-life is 7 h in data set [4], 20 h in data set [11] and 12 h in data set [12]. Moreover, the Vd in [5] was 2.1 L/kg; in data set [6] it was 4.84 L/kg. Further, in data set [7], the AUC(0-t) at 24 h came out at 2580 ng·h/mL. In addition, the Tmax in data set [8] was 8 h. Also, the inhibition was 5.1% in data set [13] and 48.2% in [10]. The Cmax in data set [9] was 843 ng/mL.

As to `Cn1c(Nc2c(F)cccc2Cl)nc2cc(C(=O)Nc3cccc(C(F)(F)F)c3)c3c(c21)CC(C)(C)O3`, at Prostaglandin E synthase [1], the pIC50 is 8.52. Further, the inhibition in [13] stood at 10.6%.

Turning to `CC1(C)Cc2c(c(C(=O)Nc3ccc(C(F)(F)F)cn3)cc3nc(Nc4c(Cl)cccc4Cl)[nH]c23)O1`, the pIC50 at Prostaglandin E synthase [1] is 8.39; on Prostaglandin E synthase [2] it was 5.45. Moreover, the Activity in data set [3] is reported as 46%. Also, the half-life in data set [4] was 2.7 h; in [11] it was 17 h; in [12], 5.3 h. The Vd in data set [5] came to 4.1 L/kg; in data set [6], 3.77 L/kg. For the same compound, in data set [7], the exposure AUC(0-t) at 24 h was 4020 ng·h/mL. In data set [8], the Tmax is 12 h. Also, the inhibition in [13] is 4.3%; in [10] it was 37%. The compound also displayed a Cmax in data set [9] of 336 ng/mL.

Usually pIC50 stands for the IC50 on a negative log10 scale, so that one unit is a factor of ten. By half-life is commonly meant how long it takes for the measured level to halve. Usually AUC(0-t) stands for the area under the concentration-time curve up to a stated or last time point. The Tmax is the time from dosing to the highest level. Usually Cmax stands for the highest concentration seen after dosing. The term inhibition denotes the relative decrease from the control value, in per cent.

For the origin of these results see ChEMBL document CHEMBL4219124, “Alleviating CYP and hERG liabilities by structure optimization of dihydrofuran-fused tricyclic benzo[d]imidazole series - Potent, selective and orally efficacious microsomal prostaglandin E synthase-1 (mPGES-1) inhibitors: Part-2” (Bioorg Med Chem Lett, 2018).
